# OXTR potentiator = human OXTR potentiation | P30559 | activation, % at 3 µM | CHO-OTR cells, Fluo-8 calcium fluorescence, potentiator mode; 0% = oxytocin EC15, 100% = EC100 | hit rate 0.061% among 320,000 | AID 2445;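 active = activation above that plate's cutoff, the mean activation of tested compounds plus 3 SD, cut at about 6.6% in these data, passing the limit was not always enough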;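 note: 100% uses oxytocin at 75 nM as the full agonist control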
#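 Assay system: CHO cell line stably expressing human OTR | Also added: Oxytocin at about EC15, sub-maximal agonist stimulus | Times: Compound 6 min at room temperature before oxytocin, 100 s read | Measured by: Fluo-8 intracellular calcium fluorescence, ex 470-495, em 515-575 nm | Controls: EC15 oxytocin alone as 0%, 75 nM oxytocin as 100%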
# TAAR1 antagonist = antagonists of human TAAR1; CHO RD-HGA16 TAAR1, Fluo-8 calcium fluorescence, antagonist; inhibition, % at 3 µM; hit rate 1.5% among 360,000; AID 624466;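 active = inhibition above a per-plate cutoff, the mean inhibition of test compounds on that plate plus 3 SD, cut at about 49% in these data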;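 note: 0% = DMSO plus EC80 beta-PEA response and 100% = DMSO alone without agonist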
#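 Assay system: CHO-derived RD-HGA16 cells stably expressing human TAAR1 plus Gα16. Timing: 140 s kinetic read after compound, 140 s after agonist. Technique: kinetic Fluo-8 calcium fluorescence measurement. Measure: % inhibition of agonist calcium response.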
# OXTR ag = human OXTR agonism; P30559; CHO-OTR cells, Fluo-8 calcium fluorescence; normalized: DMSO 0%, oxytocin 100%; activation, % at 3 µM; hit rate 0.32% among 320,000;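 active = activation above the mean of all tested compounds plus 3 SD, cutoff set per screening run, cut at about 20% in these data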;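 note: peak over basal fluorescence ratio from a 100 s FLIPR kinetic read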
# TAAR1 ag = agonists of human TAAR1 | Q96RJ0 | hit rate 0.99% among 360,000 | activation, % at 3 µM | AID 624467 | CHO RD-HGA16 TAAR1, Fluo-8 calcium fluorescence; vehicle wells 0%, saturating PEA agonist 100%;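 active = activation above the mean activation of all test compounds in the run plus 3 SD, cut at about 38% in these data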
#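 test system = CHO RD-HGA16 cells carrying human TAAR1 plus Gα16 | schedule = 17-24 h seeding, 75 min 37 °C dye, 30 min RT | compound dosing = 3 µM single concentration | control set = DMSO and PEA EC100 | replicates = n 1 | signal = Fluo-8 fluorescence, 5 s baseline then 140 s kinetic read | measure = percent activation vs PEA EC100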
# V1aR counter = activates human V1a receptor in oxytocin agonist counter-screen; hit rate 0.25% among 320,000; activation, % at 3 µM; CHO-V1R cells, Fluo-8 calcium fluorescence, agonist mode; 0% DMSO, 100% 3 nM vasopressin; P37288;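 active = activation above the mean activation of all tested compounds plus 3 SD, per screening run, cut at about 20% in these data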;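 note: signal is peak over basal fluorescence ratio across a 100 second FLIPR read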
# Target sequence (P37288 whole entry, looked up): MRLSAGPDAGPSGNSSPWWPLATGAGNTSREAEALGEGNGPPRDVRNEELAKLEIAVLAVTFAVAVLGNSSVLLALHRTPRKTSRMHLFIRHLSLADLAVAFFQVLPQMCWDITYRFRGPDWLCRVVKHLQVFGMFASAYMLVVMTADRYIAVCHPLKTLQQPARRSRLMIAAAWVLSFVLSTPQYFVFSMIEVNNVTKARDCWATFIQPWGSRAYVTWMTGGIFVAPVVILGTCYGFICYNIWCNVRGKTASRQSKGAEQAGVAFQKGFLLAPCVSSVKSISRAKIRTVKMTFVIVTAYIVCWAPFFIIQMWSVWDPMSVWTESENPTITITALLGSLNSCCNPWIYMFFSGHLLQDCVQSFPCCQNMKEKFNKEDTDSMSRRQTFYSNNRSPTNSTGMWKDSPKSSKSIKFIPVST
# TAAR1 ag conf = confirmation of human TAAR1 agonists. shares compounds with TAAR1 ag. CHO RD-HGA16 TAAR1, Fluo-8 calcium fluorescence; scaled: DMSO 0%, maximal phenethylamine 100%. activation, % at 3 µM. hit rate 82% among 2,400. AID 651783;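 active = activation above a cutoff set at the run's mean compound activation plus 3 SD, cut at about 39% in these data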
# Ga16 ag counter = nonselective agonist in parental cells, TAAR1 agonist counter-screen | shares compounds with TAAR1 ag | CHO-Ga16 parental, Fluo-8 calcium fluorescence; normalized to maximal ATP response, DMSO zero | activation, % at 3 µM | hit rate 50% among 2,400 | AID 651787;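 active = activation above the run cutoff, the mean activation over all tested wells plus 3 SD, cut at about 12% in these data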;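 note: 0% = DMSO wells and 100% = maximal ATP response on the peak over basal ratio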
# TAAR1 desens = human TAAR1 agonist that also desensitizes the receptor. AID 651951. shares compounds with TAAR1 ag. hit rate 46% among 2,400. CHO RD-HGA16 hTAAR1, Fluo-8 calcium, beta-PEA response inhibition. inhibition, % at 3 µM;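 active = inhibition above the run cutoff, the mean inhibition of all test compounds plus 3 SD, cut at about 49% in these data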;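 note: beta-PEA stimulus applied at its EC80; loss of beta-PEA calcium signal after compound pretreatment read as receptor desensitization; 0% = DMSO with beta-PEA at EC80 and 100% = DMSO alone without agonist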
# Ga16 antag count = nonselective Ga16 antagonist in TAAR1 agonist counter-screen | shares compounds with TAAR1 ag | CHO-Ga16 ATP-induced calcium, Fluo-8 fluorescence | inhibition, % at 3 µM | hit rate 39% among 2,400 | AID 651952;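 active = inhibition above the plate's mean compound inhibition plus 3 SD, computed per plate, cut at about 22% in these data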;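 note: 0% = EC80 ATP with DMSO and 100% = DMSO wells without ATP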
# The depositor's hits bear a star; / = no result given; + = active, no number. Compounds with a hit are over-represented: about 2.3% of the library has one in this group of screens.
SMILES,OXTR potentiator,TAAR1 antagonist,OXTR ag,TAAR1 ag,V1aR counter,TAAR1 ag conf,Ga16 ag counter,TAAR1 desens,Ga16 antag count
CCOC(=O)c1ccc(S(=O)(=O)N2CCN(S(=O)(=O)CC)CC2)cc1,-11,-19,1,3,2,/,/,/,/
CC1(c2ccc(OC(F)F)cc2)NC(=O)N(CC(=O)Nc2ccc(OC(F)F)cc2)C1=O (configuration not stated),-16,83*,40*,103*,28*,97*,46*,82*,56*
C[C@H](CO)N1C[C@H](C)[C@@H](CN(C)C(=O)C2CC2)OCc2cn(nn2)CCCC1=O,/,10,/,0,/,/,/,/,/
Cn1c(=O)c(NCCO)c2c3c(cccc31)C(=O)c1ccccc1-2,-22,58*,522*,285*,569*,52*,158*,37,48*
Cc1cc(NS(=O)(=O)c2ccc(NC(=S)NC(=O)c3ccc(C(C)(C)C)cc3)cc2)no1,-5,-5,-2,45*,0,18,11,39,20
O=[N+]([O-])c1cc(/C=N/n2c(-c3ccncc3)n[nH]c2=S)ccc1Cl,-13,-12,0,52*,0,98*,19*,29,-7
Cc1ccc(C(=O)NC(=S)NNC(=O)c2cccc([N+](=O)[O-])c2)cc1,/,17,/,83*,/,101*,75*,62*,35*
CCc1nc2c(OCc3ccc(OC(F)F)cc3)cccn2c1N(C)C(=O)c1cccs1,/,6,/,1,/,/,/,/,/
CCCOc1ccc(-c2cc(C(=O)NCC3CCCO3)c3ccccc3n2)cc1 (configuration not stated),-15,42,-1,12,0,/,/,/,/
N#C/C(=C/C=C/c1ccccc1)C(=O)Nc1ccccc1,-4,34,-2,74*,1,23,25*,11,26*
Cc1cc(C(=O)CN2C(=O)C(=O)N(Cc3ccco3)C2=O)c(C)n1CCc1ccc(F)cc1,-7,7,2,48*,1,88*,9,43,12
c1ccc(CCN=C2CCCc3c2[nH]c2ccccc32)cc1,-8,96*,-2,95*,0,99*,0,101*,9
CC(CCc1ccc(O)cc1)N(C)CCc1ccccc1 (configuration not stated),-1,6,2,49*,1,61*,5,5,-6
CCCc1c(Cc2cccc(F)c2)ncn1CCc1ccccc1OC,/,35,/,50*,/,79*,14*,61*,20
Cc1cc(C)nc(Nc2nc(C(N)Cc3ccc(Cl)cc3)cs2)n1 (configuration not stated),/,50*,/,63*,/,45*,27*,31,33*
Cc1ccc(S(=O)(=O)n2nc(OC(=O)c3ccccc3C)cc2N)cc1,-5,13,1,48*,-1,53*,32*,14,23*
O=C(N[C@H](C(=O)N1CCC[C@H]1C(=O)NC1CCCC1)C1CCCCC1)c1nccs1,/,-32,/,2,/,/,/,/,/
Cc1nc(N)c(C#N)c(-c2ccccc2Cl)c1C,-7,-8,3,73*,6,66*,44*,6,9
Cc1csc(SCC(=O)NC(C)c2ccc(F)cc2)n1 (configuration not stated),-11,-5,-1,0,3,/,/,/,/
O=C(Nc1ccc(F)cc1)Nc1ccc(Oc2ncnc3cc(Cl)ccc23)nc1,0,29,1,56*,0,75*,1,81*,6
O=C(CSc1nnc(-c2cccc(Br)c2)o1)NCC1CCCO1 (configuration not stated),/,-5,/,1,/,/,/,/,/
C[C@@H]1CC[C@]2(C(=O)O[C@@H]3O[C@H](CO)[C@@H](O)[C@H](O)[C@H]3O)CC[C@]3(C)C(=CCC4[C@@]5(C)CC[C@H](O[C@@H]6OC[C@H](O)[C@H](O[C@@H]7O[C@H](CO)[C@@H](O)[C@H](O)[C@H]7O)[C@H]6O)C(C)(C)C5CC[C@]43C)C2[C@]1(C)O (some centres not stated),8,11,2,0,1,/,/,/,/
CCN(CC)c1ccc2cc(C(C)=O)c(=O)oc2c1,-17,4,12,16,14,/,/,/,/
Cc1ccccc1CN1C(=O)C(C)Sc2ccc(-c3ccco3)cc21 (configuration not stated),/,-20,/,0,/,/,/,/,/
Cc1nc(NCCc2ccccc2)c2nnn(Cc3ccccc3)c2n1,-4,45,-2,51*,0,77*,15*,45,2
SMILES,OXTR potentiator,TAAR1 antagonist,OXTR ag,TAAR1 ag,V1aR counter,TAAR1 ag conf,Ga16 ag counter,TAAR1 desens,Ga16 antag count
Cc1cccc(C)c1NC(=O)C1(C)CSCC(=O)N1CCc1ccc(O)cc1 (configuration not stated),/,-26,/,9,/,/,/,/,/
Cc1cccc(NC(=O)CNC(=O)c2ccc(-n3cncn3)c([N+](=O)[O-])c2)c1C,-8,-18,0,2,0,/,/,/,/
C[C@@H]1CN([C@H](C)CO)C(=O)CCCn2cc(nn2)CO[C@H]1CN(C)C(=O)Nc1ccnc(N2CCOCC2)c1,/,0,/,2,/,/,/,/,/
COc1ccc(-n2nc(C(=O)NCC(=O)N3CCCC(C)C3)c3ccccc3c2=O)cc1Cl (configuration not stated),-8,41,-2,18,-2,/,/,/,/
COc1ccccc1CNc1nc(NCc2ccccc2SC)c2sccc2n1,/,43,/,7,/,/,/,/,/
CN(C)C(=O)c1cn(-c2ccccc2)nc1-c1cccs1,-2,5,-1,9,0,/,/,/,/
Cc1nn(-c2cccc(Cl)c2)nc1C(=O)Nc1cccc(C(=O)NC2CC2)c1,-8,46,-1,6,1,/,/,/,/
Nc1nc(SCC(=O)N2CCc3ccccc3C2)[nH]c(=O)c1-c1ccccc1,0,90*,0,92*,-1,107*,22*,95*,-4
CN1C(=O)Cc2cc(S(=O)(=O)NCCc3ccccc3)ccc21,-6,-6,2,17,1,/,/,/,/
CCOc1ccccc1N1CCN(c2ncnc3scc(-c4ccc(OC)cc4)c23)CC1,-14,7,0,-1,0,/,/,/,/
O=c1c(Cl)c(Cl)cnn1Cc1nnc(-c2ccccc2Br)o1,/,104*,/,122*,/,141*,111*,106*,99*
N#CC1=C(N)OC2=C(CC/C2=C\c2ccccc2)C1c1ccccc1 (configuration not stated),-19,71*,28*,64*,26*,46*,69*,67*,77*
CCCOc1ccc(C(=O)NNC(=S)NC(C)=O)cc1,-8,-14,-2,13,-2,/,/,/,/
